{"source": "paper PMC2871064", "about": "(Cancer research, 2010)", "key": {"SK-MEL-3 cells": {"tested_on": "SK-MEL-3 cells", "assay": "Binding of [^131I]MIP-1145 to melanotic SK-MEL-3 cells", "assay_type": "cell-based, human", "in_short": "(§1)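 Cells per well: 50,000 for SK-MEL-3, 25,000 for A375, attached overnight. Time course: up to 6 h at 37 °C with 11.5 nM tracer (~9 × 10⁵ CPM/well) in D-MEM/0.5% BSA. Acid wash (50 mM glycine, 150 mM NaCl, pH 3.0, 4 °C, 5 min) strips the surface fraction for gamma counting; cells are scintillation-counted. Competition: 2 h, 3.6 nM tracer plus 1.6–1,600 nM unlabeled compound.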"}, "A375 cells": {"tested_on": "A375 cells", "assay": "Binding of [^131I]MIP-1145 to amelanotic A375 cells", "assay_type": "cell-based, human", "in_short": "as §1"}, "stage 4 melanoma": {"tested_on": "stage 4 melanoma", "details": "cited from earlier work"}, "[1]": {"details": "2 hours, 3.6 nM tracer, up to 1.6 uM cold compound"}}, "note": "Like-named read-outs stand apart in the source and are kept apart here."}
{"compound": "CCN(CC)CCNC(=O)c1cc(I)c(NC(=O)c2ccc(F)cc2)cc1OC", "note": "[MIP-1145, N-(2-diethylamino-ethyl)-4-(4-fluoro-benzamido)-5-iodo-2-methoxy-benzamide]", "values": [{"measurement": "Competition by non-radiolabeled MIP-1145 for [^131I]MIP-1145 binding", "setting": "SK-MEL-3 cells; [1]", "value": "very little competition"}, {"measurement": "Cell associated fraction of the total added", "setting": "SK-MEL-3 cells; after 6 hours, 11.5 nM", "value": "approximately 43%"}, {"measurement": "Competition by non-radiolabeled MIP-1145 for [^131I]MIP-1145 binding", "setting": "A375 cells; [1]", "value": "very little competition"}, {"measurement": "Cell associated fraction of the total added", "setting": "A375 cells; after 6 hours, 11.5 nM", "value": "about 13%"}]}
{"compound": "CN(C)/N=N/c1[nH]cnc1C(N)=O", "note": "[Dacarbazine]", "values": [{"measurement": "Objective response rate", "setting": "stage 4 melanoma; stage 4 melanoma patients", "value": 16, "unit": "%"}]}
{"compound": "interferon alpha-2b", "values": [{"measurement": "Objective response rate", "setting": "stage 4 melanoma; stage 4 disease, high-dose", "value": 14, "unit": "%"}]}
